Results from ChEMBL document CHEMBL2331353, “Synthesis and biological evaluation of some novel resveratrol amide derivatives as potential anti-tumor agents” (Eur J Med Chem, 2013).

Key:
B16-F10 = assay: Antitumor activity against mouse B16F10 cells assessed as inhibition of cell proliferation after 48 hrs by MTT assay; assay type: functional, cell-based; conditions: B16-F10, 48 h
Outline: (§1)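 Cells grown to log phase in RPMI 1640 with 10% FBS, seeded at 2×10^4 cells/mL and preincubated 24 h at 37 °C, 5% CO2. Compounds at preset concentrations added (6 wells), celecoxib as positive reference, 48 h exposure. MTT (2.5 mg/mL in PBS) for 4 h, then SDS/isobutanol/HCl extraction overnight at 37 °C. OD read at 570 nm. Triplicate wells per concentration, at least three independent runs.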

[1] = target: T1, Prostaglandin G/H synthase 2 (Mus musculus, UniProt Q05769); assay: Inhibition of COX-2 in mouse RAW264.7 cells assessed as decrease in LPS-induced PGE2 production; assay type: cell-based
T1 sequence (Q05769 whole entry): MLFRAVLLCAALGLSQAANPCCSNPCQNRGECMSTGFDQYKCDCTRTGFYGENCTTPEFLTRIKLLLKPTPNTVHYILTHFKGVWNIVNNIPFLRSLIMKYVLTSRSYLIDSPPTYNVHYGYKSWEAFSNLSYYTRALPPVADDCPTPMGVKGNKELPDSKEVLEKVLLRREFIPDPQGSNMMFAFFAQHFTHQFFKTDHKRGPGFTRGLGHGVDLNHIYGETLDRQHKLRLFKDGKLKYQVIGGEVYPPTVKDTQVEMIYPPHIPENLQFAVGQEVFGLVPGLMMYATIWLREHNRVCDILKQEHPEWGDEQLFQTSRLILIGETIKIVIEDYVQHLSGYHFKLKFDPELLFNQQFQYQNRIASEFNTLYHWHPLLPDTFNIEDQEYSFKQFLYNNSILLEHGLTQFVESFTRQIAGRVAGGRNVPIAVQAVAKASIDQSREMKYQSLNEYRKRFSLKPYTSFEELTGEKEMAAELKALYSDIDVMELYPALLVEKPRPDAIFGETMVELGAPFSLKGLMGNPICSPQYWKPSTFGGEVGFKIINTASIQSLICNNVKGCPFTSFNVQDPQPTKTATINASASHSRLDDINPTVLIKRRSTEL

[2] = target: T2, Prostaglandin G/H synthase 2 (Homo sapiens, UniProt P35354); assay: Inhibition of COX-2 (unknown origin) by chemiluminescence assay
T2 sequence (P35354 whole entry): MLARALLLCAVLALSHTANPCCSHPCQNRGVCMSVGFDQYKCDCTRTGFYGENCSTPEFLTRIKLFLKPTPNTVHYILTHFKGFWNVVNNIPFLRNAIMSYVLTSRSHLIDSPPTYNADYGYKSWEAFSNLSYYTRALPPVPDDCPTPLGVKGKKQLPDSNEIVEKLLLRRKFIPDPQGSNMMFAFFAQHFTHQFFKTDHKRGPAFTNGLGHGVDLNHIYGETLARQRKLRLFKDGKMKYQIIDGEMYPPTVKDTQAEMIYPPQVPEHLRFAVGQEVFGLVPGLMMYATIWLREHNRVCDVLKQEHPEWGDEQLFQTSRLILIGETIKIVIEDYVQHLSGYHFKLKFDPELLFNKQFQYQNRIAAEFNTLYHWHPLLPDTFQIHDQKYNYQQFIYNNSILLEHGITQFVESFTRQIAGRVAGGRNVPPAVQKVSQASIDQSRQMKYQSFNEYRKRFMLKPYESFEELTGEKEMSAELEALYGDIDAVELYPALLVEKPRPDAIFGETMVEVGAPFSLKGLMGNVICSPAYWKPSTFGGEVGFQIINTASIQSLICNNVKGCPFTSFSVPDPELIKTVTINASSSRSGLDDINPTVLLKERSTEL

MCF7 = assay: Antitumor activity against human MCF7 cells assessed as inhibition of cell proliferation after 48 hrs by MTT assay; assay type: functional, cell-based; conditions: MCF7, 48 h; outline: as §1
[3] = target: Prostaglandin G/H synthase 1 (Homo sapiens, UniProt P23219); assay: Inhibition of COX-1 (unknown origin) by chemiluminescence assay
Chain of Prostaglandin G/H synthase 1 (P23219 whole entry): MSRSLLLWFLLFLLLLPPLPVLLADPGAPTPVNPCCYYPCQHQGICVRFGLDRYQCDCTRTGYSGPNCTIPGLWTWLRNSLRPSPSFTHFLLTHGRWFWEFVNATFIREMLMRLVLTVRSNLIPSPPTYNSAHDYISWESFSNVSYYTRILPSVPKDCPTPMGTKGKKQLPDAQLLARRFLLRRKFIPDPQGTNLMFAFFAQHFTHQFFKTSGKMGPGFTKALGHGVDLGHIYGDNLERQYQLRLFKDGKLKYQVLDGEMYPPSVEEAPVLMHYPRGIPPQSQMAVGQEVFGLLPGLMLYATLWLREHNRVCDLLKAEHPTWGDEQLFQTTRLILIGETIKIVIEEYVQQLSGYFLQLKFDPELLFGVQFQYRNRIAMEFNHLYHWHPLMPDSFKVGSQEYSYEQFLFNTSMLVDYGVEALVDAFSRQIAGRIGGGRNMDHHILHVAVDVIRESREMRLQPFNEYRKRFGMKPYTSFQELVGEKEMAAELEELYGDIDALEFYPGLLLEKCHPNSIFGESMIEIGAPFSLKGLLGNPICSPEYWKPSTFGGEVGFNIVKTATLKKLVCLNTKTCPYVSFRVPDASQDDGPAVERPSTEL

A549 = assay: Antitumor activity against human A549 cells assessed as inhibition of cell proliferation after 48 hrs by MTT assay; assay type: functional, cell-based; conditions: A549, 48 h; outline: as §1

| Compound | IC50 (B16-F10) [µM] | IC50 [1] [µM] | IC50 [2] [µM] | IC50 (MCF7) [µM] | IC50 [3] [µM] | IC50 (A549) [µM] |
| --- | --- | --- | --- | --- | --- | --- |
| CCCCCCCCNC(=O)/C=C/c1c(/C=C/c2ccc(OC)cc2)cc(OC)cc1OC | 8.06 | 13.8 | 20.1 | 4.28 | > 50 | 8.66 |
| COc1ccc(/C=C/c2cc(OC)cc(OC)c2/C=C/C(=O)NC2CCCCC2)cc1 | 5.48 | 1.98 | 5.09 | 2.63 | > 50 | 3.61 |
| CCCCCN(CCCCC)C(=O)/C=C/c1c(/C=C/c2ccc(OC)cc2)cc(OC)cc1OC | 9.27 | 7.19 | 16.4 | 6.13 | > 50 | 7.49 |
| COc1ccc(/C=C/c2cc(OC)cc(OC)c2/C=C/C(=O)NCCCN2CCOCC2)cc1 | 6.83 | 3.68 | 8.92 | 4.15 | > 50 | 4.22 |
| COc1ccc(/C=C/c2cc(OC)cc(OC)c2/C=C/C(=O)N2CCN(C)CC2)cc1 | 5.67 | 1.62 | 5.78 | 2.29 | 39.1 | 4.51 |
| CCN(CC)C(=O)/C=C/c1c(/C=C/c2ccc(OC)cc2)cc(OC)cc1OC | 3.98 | 2.15 | 4.67 | 6.55 | > 50 | 3.35 |
| COc1ccc(/C=C/c2cc(OC)cc(OC)c2/C=C/C(=O)NCCCCl)cc1 | 2.78 | 0.39 | 1.27 | 1.98 | 38.4 | 1.98 |
| CCCCN(CCCC)C(=O)/C=C/c1c(/C=C/c2ccc(OC)cc2)cc(OC)cc1OC | 9.03 | 4.12 | 10.1 | 3.99 | > 50 | 6.16 |
| COc1ccc(/C=C/c2cc(OC)cc(OC)c2/C=C/C(=O)N2CCC(c3ccccc3)CC2)cc1 | 9.18 | 3.55 | 8.57 | 4.23 | > 50 | 6.69 |
| COc1ccc(/C=C/c2cc(OC)cc(OC)c2/C=C/C(=O)NCCCl)cc1 | 3.45 | 0.45 | 1.36 | 2.3 | 32.3 | 2 |
| CCCN(CCC)C(=O)/C=C/c1c(/C=C/c2ccc(OC)cc2)cc(OC)cc1OC | 5.98 | 3.88 | 8.06 | 2 | 45.9 | 5.58 |
| COc1ccc(/C=C/c2cc(OC)cc(OC)c2/C=C/C(=O)N2CCC(C)CC2)cc1 | 7.76 | 8.09 | 10.3 | 6.45 | > 50 | 7.2 |
| COc1ccc(/C=C/c2cc(OC)cc(OC)c2/C=C/C(=O)O)cc1 | 6.78 | 3.01 | 6.89 | 6.1 | > 50 | 5.46 |
| COc1ccc(/C=C/c2cc(OC)cc(OC)c2/C=C/C(=O)N(CC(C)C)CC(C)C)cc1 | 4.85 | 2.56 | 6.84 | 2.39 | > 50 | 3.35 |
| COc1ccc(/C=C/c2cc(OC)cc(OC)c2/C=C/C(=O)N2CC(C)CC(C)C2)cc1 (centres undefined) | 3.26 | 0.58 | 1.98 | 1.57 | 45.1 | 2.27 |
| CCCCCCN(CCCCCC)C(=O)/C=C/c1c(/C=C/c2ccc(OC)cc2)cc(OC)cc1OC | 8.02 | 3.1 | 9.08 | 4.03 | > 50 | 5.34 |
| CCNC(=O)/C=C/c1c(/C=C/c2ccc(OC)cc2)cc(OC)cc1OC | 6.99 | 7.06 | 12.4 | 7.06 | 35.4 | 7.86 |

| Compound | IC50 (B16-F10) [µM] | IC50 [1] [µM] | IC50 [2] [µM] | IC50 (MCF7) [µM] | IC50 [3] [µM] | IC50 (A549) [µM] |
| --- | --- | --- | --- | --- | --- | --- |
| COc1ccc(/C=C/c2cc(OC)cc(OC)c2/C=C/C(=O)NC(C)C)cc1 | 4.02 | 0.72 | 2.01 | 2.56 | 40.4 | 2.36 |
| COc1ccc(/C=C/c2cc(OC)cc(OC)c2/C=C/C(=O)NC(C)(C)C)cc1 | 7.98 | 5.29 | 11.1 | 13.6 | > 50 | 8.67 |
| COc1ccc(/C=C/c2cc(OC)cc(OC)c2/C=C/C(=O)NC2CC2)cc1 | 10.2 | 7.05 | 13 | 3.94 | > 50 | 8.81 |
| CCCCCCNC(=O)/C=C/c1c(/C=C/c2ccc(OC)cc2)cc(OC)cc1OC | 7.18 | 5.01 | 8.99 | 5.53 | 34.7 | 6.23 |
| Cc1ccc(-c2cc(C(F)(F)F)nn2-c2ccc(S(N)(=O)=O)cc2)cc1 [CELECOXIB] | – | – | – | – | – | 15.6 |
| COc1ccc(/C=C/c2cc(OC)cc(OC)c2/C=C/C(=O)N2CCCC2)cc1 | 9.28 | 3.76 | 8.87 | 4.2 | > 50 | 6.35 |
| COc1ccc(/C=C/c2cc(OC)cc(OC)c2/C=C/C(=O)N(C)C)cc1 | 5.78 | 4.36 | 13 | 6.86 | > 50 | 6 |
| COc1ccc(/C=C/c2cc(OC)cc(OC)c2/C=C/C(=O)N2CCSCC2)cc1 | 8.1 | 3.18 | 8.01 | 2.76 | 45.2 | 5.4 |
| COc1ccc(/C=C/c2cc(OC)cc(OC)c2/C=C/C(=O)N2CCCCC2)cc1 | 9.75 | 15.3 | 23.2 | 6.05 | > 50 | 10.6 |
| COc1ccc(/C=C/c2cc(OC)cc(OC)c2/C=C/C(=O)N2CCCC(C)C2)cc1 (centres undefined) | 8.25 | 3.16 | 7.09 | 11.9 | > 50 | 5.82 |
| C#CCNC(=O)/C=C/c1c(/C=C/c2ccc(OC)cc2)cc(OC)cc1OC | 8.28 | 5.08 | 9.08 | 4.56 | > 50 | 6.93 |
| COc1ccc(/C=C/c2cc(OC)cc(OC)c2/C=C/C(=O)N2CCCCC2C)cc1 (centres undefined) | 7.66 | 2.44 | 6.69 | 4.35 | > 50 | 5.77 |
| COc1ccc(/C=C/c2cc(OC)cc(OC)c2/C=C/C(=O)N2CCOCC2)cc1 | 3.08 | 0.85 | 1.88 | 3.31 | > 50 | 2.32 |
| CCC(C)NC(=O)/C=C/c1c(/C=C/c2ccc(OC)cc2)cc(OC)cc1OC (centres undefined) | 4.38 | 2.09 | 4.56 | 3.43 | > 50 | 3.95 |
| COc1ccc(/C=C/c2cc(OC)cc(OC)c2/C=C/C(=O)NCc2ccco2)cc1 | 10.1 | 3.15 | 9.67 | 5.42 | 29.1 | 6.42 |
| COc1ccc(/C=C/c2cc(OC)cc(OC)c2/C=C/C(=O)N2CCC(Cl)CC2)cc1 | 4.69 | 0.46 | 1.45 | 4.95 | 40.6 | 2.08 |
| CCC1CCCCN1C(=O)/C=C/c1c(/C=C/c2ccc(OC)cc2)cc(OC)cc1OC (centres undefined) | 7.38 | 6.27 | 10.3 | 5.24 | > 50 | 5.6 |
